Reference: ChEMBL document CHEMBL1125578, “Synthesis of a series of nitrothiophenes with basic or electrophilic substituents and evaluation as radiosensitizers and as bioreductively activated cytotoxins” (J Med Chem, 1991)

Assays:
V79 [1] = assay: Reduction of optical density by 50% compared to controls when assay was performed under nitrogen in Hypoxic V79 Cells.; format: functional, Cricetulus griseus
In short: (§1)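 V79 cells were tested in an MTT assay, with incubations run under air or under nitrogen. Optical density was taken as proportional to the number of viable cells at the end of incubation. C50 is the concentration lowering optical density by 50% versus controls. The ratio is C50(AIR)/C50(N2).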

V79 [2] = assay: Compound was evaluated for its concentration to reduce the optical density by 50% compared to controls when assay was performed under air in […] V79 Cells; format: functional, Cricetulus griseus; in short: as §1
[3] = The ratio of C50(AIR) to that of C50(N2).; format: functional; in short: as §1
[4] = tested on: V79 cells (Cricetulus griseus); assay: In vitro concentration of gamma-radiation to give an enhancement ratio of 1.6 when compared to control V79.
V79 [5] = assay: Reduction of optical density by 50% compared to controls when assay was performed under air in […] V79 Cells.; format: functional, Cricetulus griseus; in short: as §1
Mus musculus = assay: The maximum tolerated dose described as the highest single intraperitoneal dose which did not produce severe or persistent clinical signs or death of the adult non-tumor bearing mice within 24 hours.; format: functional
In short: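 Adult non-tumor-bearing mice received escalating single ip doses of compound, dissolved fresh in 0.1 M phosphate-buffered saline, pH 7.4, at 0.02 mL/g body weight.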

[6] = In vivo radiosensitization of KHT tumors in mice by administration at a dose of 0.17 mmol/kg intraperitoneally. The optimum time interval between injection and irradiation of tumor was 60 minutes.; format: ADME, organism-based; settings: mouse, ip, 1 h
[7] = In vivo radiosensitization of KHT tumors in mice by administration at a dose of 0.38 mmol/kg intraperitoneally. The optimum time interval between injection and irradiation of tumor was 60 minutes.; format: ADME, organism-based; settings: mouse, ip, 1 h
[8] = In vivo radiosensitization of KHT tumors in mice by administration at a dose of 0.34 mmol/kg intraperitoneally. The optimum time interval between injection and irradiation of tumor was 30 minutes.; format: ADME, organism-based; settings: mouse, ip, 0.5 h

Row | SMILES | C50 (V79 [1]) [mM] | C50 (V79 [2]) [mM] | Ratio [3] | Activity [4] [mM] | C50 (V79 [5]) [mM] | MTD (Mus musculus) [mM/kg] | Surviving fraction [6] | Surviving fraction [7] | Surviving fraction [8]
1 | C=CCNC(=O)c1ccc([N+](=O)[O-])s1 | 0.11 | 0.3 | 2.5 | 0.08 |  |  |  |  | 
2 | O=C(/C=C/c1ccc([N+](=O)[O-])s1)NCC1CO1 (stereo unspecified) | 0.08 |  | 1 | 0.05 | 0.08 |  |  |  | 
3 | Cc1cc(CC2CO2)sc1[N+](=O)[O-] (stereo unspecified) | 0.045 |  | 1.3 | 0.06 | 0.065 |  |  |  | 
4 | Br.O=[N+]([O-])c1nccn1CC(O)CNCCBr (stereo unspecified) | 0.09 |  | 26 | 0.1 | 2.3 | 1 |  |  | 
5 | Cl.O=C(NCCN1CCCCC1)c1ccc([N+](=O)[O-])o1 | 0.016 |  | 3 | 0.01 | 0.05 | 0.17 | 0.0022 |  | 
6 | O=[N+]([O-])c1nccn1CC(O)CN1CC1 (stereo unspecified) | 0.0045 |  | 67 | 0.1 | 0.3 | 0.38 |  | 0.00083 | 
7 | Cc1sc(C(=O)NCC2CO2)cc1[N+](=O)[O-] (stereo unspecified) | 0.4 |  | 0.9 | 0.2 | 0.35 |  |  |  | 
8 | COCC(O)Cn1ccnc1[N+](=O)[O-] (stereo unspecified) [MISONIDAZOLE] | 4 |  |  | 0.6 | 45 | 4 |  |  | 
9 | Cc1sc(C(=O)NCCCN2CCCC2)cc1[N+](=O)[O-].Cl |  |  |  | 0.03 |  | 0.24 |  |  | 
10 | Cc1sc(C(=O)NCCN(C)C)cc1[N+](=O)[O-].Cl |  |  |  | 0.1 |  | 0.34 |  |  | 0.005
11 | COC(=O)[C@H](CCCCN)NC(=O)c1cc([N+](=O)[O-])c(C)s1.Cl | 0.35 |  | 1 | 0.05 | 0.35 | 0.34 |  |  | 
12 | Cc1sc(C(=O)NCCN2CCCCC2)cc1[N+](=O)[O-].Cl | 0.8 |  | 2.3 | 0.07 | 1.8 | <0.34 |  |  | 
13 | Cc1sc(C(=O)NCCN2CCOCC2)cc1[N+](=O)[O-].Cl | 2.5 |  | 1 | 1 | 2.5 | 0.34 |  |  | 
14 | O=C(NCC1CO1)c1ccc([N+](=O)[O-])s1 (stereo unspecified) | 0.15 |  | 1 | 0.05 | 0.15 |  |  |  | 
